# Results taken from ChEMBL document CHEMBL3085676, “Self-assembly to function: design, synthesis, and broad spectrum antimicrobial properties of short hybrid E-vinylogous lipopeptides” (J Med Chem, 2013).
# Calls of active or inactive are those of the source. No cut-off for these calls is given here.
# Test system: Escherichia coli
# Experiment: Antibacterial activity against Escherichia coli K-12 NCIM 2563 assessed as disruption of cell membrane at 50 uM after 1 hr by atomic force microscopic analysis
# Type: functional, organism-based
# Conditions: not given
# Method in brief: (§1)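 E. coli grown in MHB and C. albicans in potato dextrose broth were pelleted and resuspended in deionized water. Cells incubated with 50 µM peptide at 37 °C for 1 h, dried 30 min at 25 °C on poly-L-lysine glass, and imaged by AFM in intermittent contact mode. Peptide-free cells served as control.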
row,Structure (SMILES),Activity
1,CCCCCCCCCCCC(=O)N[C@H](/C=C/C(=O)N[C@@H](CCCCN)C(=O)N[C@H](/C=C/C(=O)N[C@@H](CCCCN)C(N)=O)Cc1ccc(O)cc1)Cc1ccc(O)cc1,Active

# Test system: Klebsiella pneumoniae
# Experiment: Antibacterial activity against Klebsiella pneumoniae NCIM 2957 after 18 to 20 hrs by broth dilution assay
# Type: functional
# Conditions: not given
# Method in brief: (§2)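 Two-fold serial dilutions in Mueller-Hinton broth, run in triplicate. Overnight 37 °C cultures diluted to 10⁶ CFU/mL and added 1:1 to the peptide, then incubated at 37 °C for 18-20 h. Growth was read as absorbance at 492 nm against no-peptide controls. MIC taken as the lowest concentration giving complete inhibition or killing. Reproducible across three independent triplicates.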
row,MIC [µg/mL],Structure (SMILES)
1,3.12,CCCCCCCCCCCC(=O)N[C@H](/C=C/C(=O)N[C@@H](CCCCN)C(=O)N[C@H](/C=C/C(=O)N[C@@H](CCCCN)C(N)=O)Cc1ccc(O)cc1)Cc1ccc(O)cc1

# Test system: Saccharomyces cerevisiae
# Experiment: Antifungal activity against Saccharomyces cerevisiae NCIM 3454 after 48 to 72 hrs
# Type: functional
# Conditions: not given
# Method in brief: (§3)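 Peptide in water was serially diluted two-fold in potato dextrose broth and mixed 1:1 with yeast suspension at 2×10³ CFU/ml. Incubated at 25 °C for 48-72 h, with growth read as absorbance at 620 nm against a peptide-free culture. MIC was the lowest concentration giving complete growth inhibition. Run in triplicate.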
row,MIC [µg/mL],Structure (SMILES)
1,3.12,CCCCCCCCCCCC(=O)N[C@H](/C=C/C(=O)N[C@@H](CCCCN)C(=O)N[C@H](/C=C/C(=O)N[C@@H](CCCCN)C(N)=O)Cc1ccc(O)cc1)Cc1ccc(O)cc1

# Test system: not listed separately
# Experiment: Hemolytic activity in human RBC after 1 hr
# Type: ADME, cell-based
# Conditions: erythrocyte
# Method in brief: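 Fresh EDTA-collected human RBCs washed four times in Tris-buffered saline (10 mM Tris, 150 mM NaCl, pH 7.2) and used at 4% v/v, mixed 1:1 with two-fold serially diluted peptide (top 100 µg/ml before mixing). Incubated at 37 °C for 1 h and centrifuged; supernatant hemoglobin read at 540 nm. Buffer and 1% Triton-X served as negative and positive controls. Percent hemolysis = (A−A_N)/(A_P−A_N)×100. Run in duplicate.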
row,Structure (SMILES),HD10 [µg/mL]
1,CCCCCCCCCCCC(=O)N[C@H](/C=C/C(=O)N[C@@H](CCCCN)C(=O)N[C@H](/C=C/C(=O)N[C@@H](CCCCN)C(N)=O)Cc1ccc(O)cc1)Cc1ccc(O)cc1,2.5

# Test system: Candida albicans
# Experiment: Antifungal activity against Candida albicans NCIM 3471 after 48 to 72 hrs
# Type: functional
# Conditions: not given
# Method in brief: as §3
row,MIC [µg/mL],Structure (SMILES)
1,1.56,CCCCCCCCCCCC(=O)N[C@H](/C=C/C(=O)N[C@@H](CCCCN)C(=O)N[C@H](/C=C/C(=O)N[C@@H](CCCCN)C(N)=O)Cc1ccc(O)cc1)Cc1ccc(O)cc1

# Test system: Escherichia coli
# Experiment: Antibacterial activity against Escherichia coli expressing pUC19 plasmid assessed as disruption of cytoplasmic membrane at 20 ug/mL after 1 hr by beta-galactosidase leakage assay
# Type: functional, organism-based
# Conditions: not given
# Method in brief: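 E. coli TOP10 transformed with pUC19 (lacZ) grown in LB with 100 µg/ml ampicillin at 37 °C to A660 0.6, then washed three times. Peptide stock (200 µg/ml) added 1:10 to cells and incubated at 37 °C for 1 h. After centrifugation, supernatant was mixed with 4-methylumbelliferyl substrate and fluorescence followed for 1 h. Initial velocities used; water blank; triplicates.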
row,Structure (SMILES),Activity
1,CCCCCCCCCCCC(=O)N[C@H](/C=C/C(=O)N[C@@H](CCCCN)C(=O)N[C@H](/C=C/C(=O)N[C@@H](CCCCN)C(N)=O)Cc1ccc(O)cc1)Cc1ccc(O)cc1,Active

# Test system: Nakaseomyces glabratus
# Experiment: Antifungal activity against Candida glabrata NCIM 3237 after 48 to 72 hrs
# Type: functional
# Conditions: not given
# Method in brief: as §3
row,MIC [µg/mL],Structure (SMILES)
1,3.12,CCCCCCCCCCCC(=O)N[C@H](/C=C/C(=O)N[C@@H](CCCCN)C(=O)N[C@H](/C=C/C(=O)N[C@@H](CCCCN)C(N)=O)Cc1ccc(O)cc1)Cc1ccc(O)cc1

# Test system: Salmonella typhimurium
# Experiment: Antibacterial activity against Salmonella typhimurium NCIM 2501 after 18 to 20 hrs by broth dilution assay
# Type: functional, Salmonella enterica subsp. enterica serovar Typhimurium
# Conditions: Salmonella enterica
# Method in brief: as §2
row,MIC [µg/mL],Structure (SMILES)
1,3.12,CCCCCCCCCCCC(=O)N[C@H](/C=C/C(=O)N[C@@H](CCCCN)C(=O)N[C@H](/C=C/C(=O)N[C@@H](CCCCN)C(N)=O)Cc1ccc(O)cc1)Cc1ccc(O)cc1

# Test system: Pseudomonas aeruginosa
# Experiment: Antibacterial activity against Pseudomonas aeruginosa NCIM 5029 after 18 to 20 hrs by broth dilution assay
# Type: functional
# Conditions: not given
# Method in brief: as §2
row,MIC [µg/mL],Structure (SMILES)
1,3.12,CCCCCCCCCCCC(=O)N[C@H](/C=C/C(=O)N[C@@H](CCCCN)C(=O)N[C@H](/C=C/C(=O)N[C@@H](CCCCN)C(N)=O)Cc1ccc(O)cc1)Cc1ccc(O)cc1

# Test system: Escherichia coli
# Experiment: Antibacterial activity against Escherichia coli K-12 NCIM 2563 after 18 to 20 hrs by broth dilution assay
# Type: functional
# Conditions: not given
# Method in brief: as §2
row,MIC [µg/mL],Structure (SMILES)
1,6.25,CCCCCCCCCCCC(=O)N[C@H](/C=C/C(=O)N[C@@H](CCCCN)C(=O)N[C@H](/C=C/C(=O)N[C@@H](CCCCN)C(N)=O)Cc1ccc(O)cc1)Cc1ccc(O)cc1

# Test system: Staphylococcus aureus
# Experiment: Antibacterial activity against Staphylococcus aureus NCIM 5021 after 18 to 20 hrs by broth dilution assay
# Type: functional
# Conditions: not given
# Method in brief: as §2
row,MIC [µg/mL],Structure (SMILES)
1,3.12,CCCCCCCCCCCC(=O)N[C@H](/C=C/C(=O)N[C@@H](CCCCN)C(=O)N[C@H](/C=C/C(=O)N[C@@H](CCCCN)C(N)=O)Cc1ccc(O)cc1)Cc1ccc(O)cc1

# Test system: Escherichia coli
# Experiment: Antibacterial activity against Escherichia coli K-12 NCIM 2563 at 50 uM after 60 mins by FITC uptake assay
# Type: functional, organism-based
# Conditions: not given
# Method in brief: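 E. coli grown in MHB to OD 0.6, washed, and suspended at 2×10⁷ cfu/ml in 10 mM sodium phosphate pH 7.4. Cells incubated with 50 µM peptide at 37 °C for 60 min, then immobilized on poly-L-lysine slides for 50 min at 30 °C. FITC (10 µg/ml) added, slides washed, and cells examined by fluorescence microscopy. Solvent-treated control.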
row,Structure (SMILES),Activity
1,CCCCCCCCCCCC(=O)N[C@H](/C=C/C(=O)N[C@@H](CCCCN)C(=O)N[C@H](/C=C/C(=O)N[C@@H](CCCCN)C(N)=O)Cc1ccc(O)cc1)Cc1ccc(O)cc1,Active

# Test system: Candida albicans
# Experiment: Antifungal activity against Candida albicans NCIM 3471 assessed as disruption of cell membrane by atomic force microscopic analysis
# Type: functional, organism-based
# Conditions: not given
# Method in brief: as §1
row,Structure (SMILES),Activity
1,CCCCCCCCCCCC(=O)N[C@H](/C=C/C(=O)N[C@@H](CCCCN)C(=O)N[C@H](/C=C/C(=O)N[C@@H](CCCCN)C(N)=O)Cc1ccc(O)cc1)Cc1ccc(O)cc1,Active

# Test system: Escherichia coli
# Experiment: Antibacterial activity against Escherichia coli NCIM 2065 after 18 to 20 hrs by broth dilution assay
# Type: functional
# Conditions: not given
# Method in brief: as §2
row,MIC [µg/mL],Structure (SMILES)
1,6.25,CCCCCCCCCCCC(=O)N[C@H](/C=C/C(=O)N[C@@H](CCCCN)C(=O)N[C@H](/C=C/C(=O)N[C@@H](CCCCN)C(N)=O)Cc1ccc(O)cc1)Cc1ccc(O)cc1

# Test system: Cryptococcus neoformans
# Experiment: Antifungal activity against Cryptococcus neoformans NCIM 3542 after 48 to 72 hrs
# Type: functional
# Conditions: not given
# Method in brief: as §3
row,MIC [µg/mL],Structure (SMILES)
1,6.25,CCCCCCCCCCCC(=O)N[C@H](/C=C/C(=O)N[C@@H](CCCCN)C(=O)N[C@H](/C=C/C(=O)N[C@@H](CCCCN)C(N)=O)Cc1ccc(O)cc1)Cc1ccc(O)cc1
